Reference: ChEMBL document CHEMBL4425163, “Structure elucidation of anti-methicillin resistant Staphylococcus aureus (MRSA) flavonoids from balsam poplar buds” (Bioorg Med Chem, 2016)
≈ marks a conversion by molar mass, not a printed value.

Columns and labels:
Staphylococcus aureus [1] = test: Antibacterial activity against methicillin resistant Staphylococcus aureus clinical isolate 3 incubated for 7 to 14 days by microdilution resazurin assay
Staphylococcus aureus [2] = test: Antibacterial activity against methicillin resistant Staphylococcus aureus clinical isolate 1 incubated […] by microdilution resazurin assay; type: functional
Staphylococcus aureus [3] = test: Antibacterial activity against methicillin resistant Staphylococcus aureus clinical isolate 9 incubated […] by microdilution resazurin assay; type: functional
[4] = Cytotoxicity against human WS1 cells by resazurin reduction assay; type: cell-based
How it was run: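 WS1 human fibroblast line; resazurin reduction test, slightly modified from an earlier method. Etoposide served as positive control.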

Staphylococcus aureus [5] = test: Antibacterial activity against methicillin resistant Staphylococcus aureus clinical isolate 5 incubated […] by microdilution resazurin assay; type: functional
Staphylococcus aureus [6] = test: Antibacterial activity against methicillin resistant Staphylococcus aureus clinical isolate 8 incubated […] by microdilution resazurin assay; type: functional
Staphylococcus aureus [7] = test: Antibacterial activity against methicillin resistant Staphylococcus aureus clinical isolate 10 incubated […] by microdilution resazurin assay; type: functional
Staphylococcus aureus [8] = test: Antibacterial activity against Staphylococcus aureus ATCC 25923 incubated […] by microdilution resazurin assay; type: functional
Staphylococcus aureus [9] = test: Antibacterial activity against methicillin resistant Staphylococcus aureus clinical isolate 7 incubated […] by microdilution resazurin assay; type: functional
Staphylococcus aureus [10] = test: Antibacterial activity against methicillin resistant Staphylococcus aureus clinical isolate 2 incubated […] by microdilution resazurin assay; type: functional
Staphylococcus aureus [11] = test: Antibacterial activity against methicillin resistant Staphylococcus aureus clinical isolate 4 incubated for 7 to 14 days by microdilution resazurin assay
Staphylococcus aureus [12] = test: Antibacterial activity against methicillin resistant Staphylococcus aureus clinical isolate 6 incubated […] by microdilution resazurin assay; type: functional
[13] = Staphylococcus aureus, isolate 1, read-out: MIC
[14] = Staphylococcus aureus, isolate 9, read-out: MIC
[15] = Staphylococcus aureus, isolate 5, read-out: MIC
[16] = Staphylococcus aureus, isolate 8, read-out: MIC
[17] = Staphylococcus aureus, isolate 10, read-out: MIC
[18] = Staphylococcus aureus, ATCC 25923, read-out: MIC
[19] = Staphylococcus aureus, isolate 7, read-out: MIC
[20] = Staphylococcus aureus, isolate 2, read-out: MIC
[21] = Staphylococcus aureus, isolate 6, read-out: MIC

## COc1ccc(CCC(=O)c2c(O)c(C/C=C/c3ccc(O)cc3)c(O)c3c2O[C@@H](c2ccc(O)cc2)[C@H](C/C=C/c2ccc(O)cc2)C3)cc1 (racemic)
Staphylococcus aureus [1]
  MIC: 3 µM (≈ 2.05 µg/mL)
Staphylococcus aureus [2]; [13]
  MIC: 6 µM (≈ 4.11 µg/mL)
Staphylococcus aureus [3]; [14]
  MIC: 13 µM (≈ 8.9 µg/mL)
[4]; Homo sapiens, WS1
  IC50: > 10 µM
Staphylococcus aureus [5]; [15]
  MIC: 13 µM (≈ 8.9 µg/mL)
Staphylococcus aureus [6]; [16]
  MIC: 13 µM (≈ 8.9 µg/mL)
Staphylococcus aureus [7]; [17]
  MIC: 13 µM (≈ 8.9 µg/mL)
Staphylococcus aureus [8]; [18]
  MIC: 13 µM (≈ 8.9 µg/mL)
Staphylococcus aureus [9]; [19]
  MIC: 6 µM (≈ 4.11 µg/mL)
Staphylococcus aureus [10]; [20]
  MIC: 6 µM (≈ 4.11 µg/mL)
Staphylococcus aureus [11]
  MIC: 13 µM (≈ 8.9 µg/mL)
Staphylococcus aureus [12]; [21]
  MIC: 6 µM (≈ 4.11 µg/mL)

## O=C(CCc1ccccc1)c1c(O)c2c(c3c1O[C@@H](c1ccc(O)cc1)[C@H](C/C=C/c1ccc(O)cc1)C3)O[C@@H](c1ccc(O)cc1)[C@H](O)C2 (racemic)
Staphylococcus aureus [1]
  MIC: 6 µM (≈ 4.02 µg/mL)
Staphylococcus aureus [2]; [13]
  MIC: 6 µM (≈ 4.02 µg/mL)
Staphylococcus aureus [3]; [14]
  MIC: 6 µM (≈ 4.02 µg/mL)
[4]; Homo sapiens, WS1
  IC50: > 10 µM
Staphylococcus aureus [5]; [15]
  MIC: 6 µM (≈ 4.02 µg/mL)
Staphylococcus aureus [6]; [16]
  MIC: 6 µM (≈ 4.02 µg/mL)
Staphylococcus aureus [7]; [17]
  MIC: 6 µM (≈ 4.02 µg/mL)
Staphylococcus aureus [8]; [18]
  MIC: 6 µM (≈ 4.02 µg/mL)
Staphylococcus aureus [9]; [19]
  MIC: 6 µM (≈ 4.02 µg/mL)
Staphylococcus aureus [10]; [20]
  MIC: 6 µM (≈ 4.02 µg/mL)
Staphylococcus aureus [11]
  MIC: 6 µM (≈ 4.02 µg/mL)
Staphylococcus aureus [12]; [21]
  MIC: 6 µM (≈ 4.02 µg/mL)

## O=C(CCc1ccccc1)c1c(O)c2c(c3c1OC(c1ccc(O)cc1)C(C/C=C/c1ccc(O)cc1)C3)OC(c1ccc(O)cc1)C(C/C=C/c1ccc(O)cc1)C2 (racemic; form 1)
Staphylococcus aureus [1]
  MIC: > 50 µM
Staphylococcus aureus [2]; [13]
  MIC: > 50 µM
Staphylococcus aureus [3]; [14]
  MIC: > 50 µM
[4]
  IC50: 2.3 µM
Staphylococcus aureus [5]; [15]
  MIC: > 50 µM
Staphylococcus aureus [6]; [16]
  MIC: > 50 µM
Staphylococcus aureus [7]; [17]
  MIC: > 50 µM
Staphylococcus aureus [9]; [19]
  MIC: > 50 µM
Staphylococcus aureus [10]; [20]
  MIC: > 50 µM
Staphylococcus aureus [11]
  MIC: > 50 µM
Staphylococcus aureus [12]; [21]
  MIC: > 50 µM

## O=C(CCc1ccccc1)c1c(O)c2c(c3c1OC(c1ccc(O)cc1)C(C/C=C/c1ccc(O)cc1)C3)OC(c1ccc(O)cc1)C(C/C=C/c1ccc(O)cc1)C2 (racemic; form 2)
[4]
  IC50: > 10 µM
Staphylococcus aureus [8]; [18]
  MIC: > 50 µM

## O=C(CCc1ccccc1)c1c(O)cc(O)c2c1OC(c1ccc(O)cc1)CC2 (single isomer, unassigned; (+))
Staphylococcus aureus [2]
  MIC: 13 µM (≈ 5.08 µg/mL)
Staphylococcus aureus [6]
  MIC: 13 µM (≈ 5.08 µg/mL)
Staphylococcus aureus [8]; [18]
  MIC: 6 µM (≈ 2.34 µg/mL)
Staphylococcus aureus [10]
  MIC: 13 µM (≈ 5.08 µg/mL)
Staphylococcus aureus [12]
  MIC: 25 µM (≈ 9.76 µg/mL)

## O=C(CCc1ccccc1)c1c(O)cc(O)c2c1OC(c1ccc(O)cc1)C(O)C2 (stereo in doubt; (+)-15)
Staphylococcus aureus [2]
  MIC: 25 µM (≈ 10.2 µg/mL)
Staphylococcus aureus [3]
  MIC: 25 µM (≈ 10.2 µg/mL)
Staphylococcus aureus [6]
  MIC: 25 µM (≈ 10.2 µg/mL)
Staphylococcus aureus [8]; [18]
  MIC: 25 µM (≈ 10.2 µg/mL)
Staphylococcus aureus [12]
  MIC: 25 µM (≈ 10.2 µg/mL)

## COc1ccc(CCC(=O)c2c(O)cc(O)c3c2OC(c2ccc(O)cc2)C(O)C3)cc1 (stereo in doubt; (+)-16)
Staphylococcus aureus [2]
  MIC: >50 µM
Staphylococcus aureus [5]
  MIC: >50 µM
Staphylococcus aureus [6]
  MIC: 50 µM (≈ 21.8 µg/mL)
Staphylococcus aureus [7]
  MIC: >50 µM
Staphylococcus aureus [8]; [18]
  MIC: 25 µM (≈ 10.9 µg/mL)
Staphylococcus aureus [10]
  MIC: 50 µM (≈ 21.8 µg/mL)

## O=C(CCc1ccccc1)c1c(O)cc2c(c1O)CC(O)C(c1ccc(O)cc1)O2 (stereo in doubt; (+)-17)
Staphylococcus aureus [6]
  MIC: 50 µM (≈ 20.3 µg/mL)
Staphylococcus aureus [7]
  MIC: >50 µM
Staphylococcus aureus [8]; [18]
  MIC: 50 µM (≈ 20.3 µg/mL)
Staphylococcus aureus [9]
  MIC: 50 µM (≈ 20.3 µg/mL)

## O=C(CCc1ccccc1)c1c(O)cc(O)c2c1OC(c1ccc(O)cc1)CC2 (stereo in doubt; (-)-12)
Staphylococcus aureus [1]
  MIC: 6 µM (≈ 2.34 µg/mL)
Staphylococcus aureus [2]
  MIC: 6 µM (≈ 2.34 µg/mL)
Staphylococcus aureus [3]; [14]
  MIC: 13 µM (≈ 5.08 µg/mL)
[4]; Homo sapiens, WS1
  IC50: > 10 µM
Staphylococcus aureus [5]; [15]
  MIC: 6 µM (≈ 2.34 µg/mL)
Staphylococcus aureus [6]
  MIC: 6 µM (≈ 2.34 µg/mL)
Staphylococcus aureus [7]; [17]
  MIC: 13 µM (≈ 5.08 µg/mL)
Staphylococcus aureus [9]; [19]
  MIC: 6 µM (≈ 2.34 µg/mL)
Staphylococcus aureus [10]
  MIC: 6 µM (≈ 2.34 µg/mL)
Staphylococcus aureus [12]; [21]
  MIC: 13 µM (≈ 5.08 µg/mL)

## O=C(CCc1ccccc1)c1c(O)cc(O)c2c1OC(c1ccc(O)cc1)C(O)C2 (stereo in doubt; (-)-15)
Staphylococcus aureus [1]
  MIC: 50 µM (≈ 20.3 µg/mL)
Staphylococcus aureus [2]; [13]
  MIC: 50 µM (≈ 20.3 µg/mL)
Staphylococcus aureus [3]; [14]
  MIC: 50 µM (≈ 20.3 µg/mL)
[4]; Homo sapiens, WS1
  IC50: > 10 µM
Staphylococcus aureus [5]; [15]
  MIC: 25 µM (≈ 10.2 µg/mL)
Staphylococcus aureus [6]; [16]
  MIC: 50 µM (≈ 20.3 µg/mL)
Staphylococcus aureus [7]; [17]
  MIC: 25 µM (≈ 10.2 µg/mL)
Staphylococcus aureus [9]; [19]
  MIC: 25 µM (≈ 10.2 µg/mL)
Staphylococcus aureus [10]; [20]
  MIC: 25 µM (≈ 10.2 µg/mL)
Staphylococcus aureus [11]
  MIC: 50 µM (≈ 20.3 µg/mL)
Staphylococcus aureus [12]; [21]
  MIC: 50 µM (≈ 20.3 µg/mL)

## COc1ccc(CCC(=O)c2c(O)cc(O)c3c2OC(c2ccc(O)cc2)C(O)C3)cc1 (stereo in doubt; (-)-16)
Staphylococcus aureus [1]
  MIC: 25 µM (≈ 10.9 µg/mL)
Staphylococcus aureus [2]; [13]
  MIC: 50 µM (≈ 21.8 µg/mL)
Staphylococcus aureus [3]; [14]
  MIC: 50 µM (≈ 21.8 µg/mL)
[4]; Homo sapiens, WS1
  IC50: > 10 µM
Staphylococcus aureus [5]
  MIC: 13 µM (≈ 5.67 µg/mL)
Staphylococcus aureus [6]; [16]
  MIC: > 50 µM
Staphylococcus aureus [7]; [17]
  MIC: 25 µM (≈ 10.9 µg/mL)
Staphylococcus aureus [9]; [19]
  MIC: 25 µM (≈ 10.9 µg/mL)
Staphylococcus aureus [10]; [20]
  MIC: 25 µM (≈ 10.9 µg/mL)
Staphylococcus aureus [12]; [21]
  MIC: 50 µM (≈ 21.8 µg/mL)

## GENTAMICIN
Staphylococcus aureus [2]
  MIC: 0.05 µM
Staphylococcus aureus [3]
  MIC: 0.07 µM
Staphylococcus aureus [5]
  MIC: 0.08 µM
Staphylococcus aureus [6]
  MIC: 0.09 µM
Staphylococcus aureus [7]
  MIC: 0.07 µM
Staphylococcus aureus [8]
  MIC: 0.03 µM
Staphylococcus aureus [9]
  MIC: 0.07 µM
Staphylococcus aureus [10]
  MIC: 0.04 µM
Staphylococcus aureus [12]
  MIC: 0.05 µM
